Measurements as given in ChEMBL document CHEMBL1143339, “Design and synthesis of amidoxime derivatives for orally potent C-alkylamidine-based antimalarial agents” (Bioorg Med Chem Lett, 2009).

Experiments:
[1] = tested on: Plasmodium vinckei petteri; experiment: Antimalarial activity against Plasmodium vinckei petteri 279BY infected Swiss mice (Mus musculus) at daily peroral dose for 4 days; format: functional; settings: po, 96 h
In short: (§1)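 Female Swiss mice infected iv with 10⁷ P. vinckei petteri 279BY parasites (about 0.5% parasitemia on day 1). Dosed ip or orally once daily on days 1–4 post-infection. Parasitemia read on day 5 and expressed as % of untreated control. Three mice per dose; mean ± SEM.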

Plasmodium falciparum = experiment: Antimalarial activity after 48 hrs against chloroquine-sensitive Plasmodium falciparum Nigerian by [3H]hypoxanthine uptake; format: functional, organism-based
In short: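 IC50 against P. falciparum given as the mean of at least two independent experiments, each run in duplicate.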

[2] = tested on: Plasmodium vinckei petteri; experiment: Antimalarial activity against Plasmodium vinckei petteri 279BY infected Swiss mice (Mus musculus) at daily intraperitoneal dose for 4 days; format: functional; settings: ip, 96 h; in short: as §1
[3] = tested on: Plasmodium vinckei petteri; experiment: Antimalarial activity against Plasmodium vinckei petteri 279BY infected Swiss mice (Mus musculus) at 120 mg/kg/day peroral dose over 4 days; format: functional; settings: route oral; in short: as §1
[4] = tested on: Plasmodium vinckei petteri; experiment: Antimalarial activity against Plasmodium vinckei petteri 279BY infected Swiss mice (Mus musculus) at 20 mg/kg/day intraperitoneal dose over 4 days; format: functional; in short: as §1
[5] = tested on: Plasmodium vinckei petteri; experiment: Antimalarial activity against Plasmodium vinckei petteri 279BY infected Swiss mice (Mus musculus) at 180 mg/kg/day peroral dose over 4 days; format: functional; settings: route oral; in short: as §1

| IC50 (Plasmodium falciparum) [nM] | SMILES | ED50 [1] [mg/kg] | ED50 [2] [mg/kg] | Activity [3] [%] | Activity [4] [%] | Activity [5] [%] |
| --- | --- | --- | --- | --- | --- | --- |
| 3500 | N/C(CCCCCCCCCCCC/C(N)=N/O)=N\O | 120 | – | – | – | – |
| 1400 | CC(=O)O/N=C(/N)CCCCCCCCCCCCC(=N)NOC(C)=O | > 90 | > 10 | – | – | – |
| 1100 | N=C(CCCCCCCCCCCC/C(N)=N\OC(=O)c1ccccc1)NOC(=O)c1ccccc1 | > 90 | > 10 | – | – | – |
| 7000 | NC(=O)c1nc(CCCCCCCCCCCCc2noc(C(N)=O)n2)no1 | – | > 20 | – | – | – |
| 100000 | N#Cc1nc(CCCCCCCCCCCCc2noc(C#N)n2)no1 | – | > 20 | – | – | – |
| 2.5 | CS(=O)(=O)O/N=C(/N)CCCCCCCCCCCCC(=N)NOS(C)(=O)=O | 40 | 7 | – | – | – |
| 17.5 | O=c1[nH]c(CCCCCCCCCCCCc2nsc(=O)[nH]2)ns1 | > 120 | 20 | 25 | 50 | – |
| 9200 | O=c1[nH]c(CCCCCCCCCCCCc2noc(=O)[nH]2)no1 | 100 | > 20 | – | – | – |
| 6800 | CO/N=C(/N)CCCCCCCCCCCCC(=N)NOC | 180 | > 20 | – | – | 50 |
| 180 | CCNC(=O)O/N=C(/N)CCCCCCCCCCCCC(=N)NOC(=O)NCC | 90 | > 20 | 80 | – | – |
| – | N=C(CCCCCCCCCCCC/C(N)=N\OC(=O)Nc1ccccc1)NOC(=O)Nc1ccccc1 | > 180 | > 20 | – | – | – |
| 2.2 | Cc1c(CCO)sc[n+]1CCCCCCCCCCCC[n+]1csc(CCO)c1C [ALBITIAZOLIUM BROMIDE] | – | – | – | – | – |
| – | N=C(N)CCCCCCCCCCCCC(=N)N [TETRADECANEBIS(IMIDAMIDE)] | > 100 | > 10 | – | – | – |
